# Measured values from ChEMBL document CHEMBL1140794, “Discovery of 3-aryl-3-methyl-1H-quinoline-2,4-diones as a new class of selective 5-HT6 receptor antagonists” (Bioorg Med Chem Lett, 2008).
# Target: T1, 5-hydroxytryptamine receptor 2C (Homo sapiens, UniProt P28335)
# T1 sequence (P28335 whole entry): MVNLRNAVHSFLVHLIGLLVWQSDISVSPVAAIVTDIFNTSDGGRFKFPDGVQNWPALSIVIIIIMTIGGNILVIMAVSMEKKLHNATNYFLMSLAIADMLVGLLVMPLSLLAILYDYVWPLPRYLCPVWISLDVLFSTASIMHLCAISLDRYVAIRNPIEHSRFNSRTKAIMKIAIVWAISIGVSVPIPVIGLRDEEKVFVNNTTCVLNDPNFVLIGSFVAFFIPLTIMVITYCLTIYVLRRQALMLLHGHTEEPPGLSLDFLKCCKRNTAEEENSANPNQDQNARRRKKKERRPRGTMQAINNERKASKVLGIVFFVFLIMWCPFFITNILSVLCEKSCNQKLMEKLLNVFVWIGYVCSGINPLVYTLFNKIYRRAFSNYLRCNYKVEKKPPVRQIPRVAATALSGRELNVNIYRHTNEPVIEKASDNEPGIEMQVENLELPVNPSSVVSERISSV
# Experiment: Displacement of [3H]mesulergine from human cloned 5HT2C receptor
row,Structure (SMILES),Ki [nM]
1,CC1(c2ccc(O)cc2)C(=O)Nc2cc(Cl)cc(Cl)c2C1=O (stereo not drawn),> 10000
2,CC1(c2ccccc2)C(=O)Nc2cc(Cl)cc(Cl)c2C1=O (racemic),> 10000
3,CC1(c2cccc(O)c2)C(=O)Nc2cc(Cl)cc(Cl)c2C1=O (stereo not drawn),> 10000
4,CC1(c2cccc(OCc3ccccc3)c2)C(=O)Nc2cc(Cl)cc(Cl)c2C1=O (stereo not drawn),> 10000
5,COc1ccc(NS(=O)(=O)c2sc3ccc(Cl)cc3c2C)cc1N1CCNCC1,530

# Target: T2, 5-hydroxytryptamine receptor 1A (Homo sapiens, UniProt P08908)
# T2 sequence (P08908 whole entry): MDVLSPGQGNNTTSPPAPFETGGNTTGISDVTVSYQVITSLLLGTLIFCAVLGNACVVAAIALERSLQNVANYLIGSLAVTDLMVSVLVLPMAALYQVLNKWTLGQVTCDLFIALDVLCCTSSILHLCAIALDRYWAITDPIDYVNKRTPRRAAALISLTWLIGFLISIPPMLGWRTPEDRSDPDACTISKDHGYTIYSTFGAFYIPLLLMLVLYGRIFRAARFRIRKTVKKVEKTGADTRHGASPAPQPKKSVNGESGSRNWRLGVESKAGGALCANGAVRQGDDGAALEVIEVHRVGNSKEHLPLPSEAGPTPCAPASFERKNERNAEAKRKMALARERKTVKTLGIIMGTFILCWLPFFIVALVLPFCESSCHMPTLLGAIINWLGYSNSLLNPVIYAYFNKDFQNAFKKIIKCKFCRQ
# Experiment: Displacement of [3H]8-OH-DPAT from human cloned 5HT1A receptor
row,Structure (SMILES),Ki [nM]
1,CC1(c2ccc(O)cc2)C(=O)Nc2cc(Cl)cc(Cl)c2C1=O (stereo not drawn),> 10000
2,CC1(c2ccccc2)C(=O)Nc2cc(Cl)cc(Cl)c2C1=O (racemic),> 10000
3,CC1(c2cccc(O)c2)C(=O)Nc2cc(Cl)cc(Cl)c2C1=O (stereo not drawn),> 10000
4,CC1(c2cccc(OCc3ccccc3)c2)C(=O)Nc2cc(Cl)cc(Cl)c2C1=O (stereo not drawn),170

# Target: T3, 5-hydroxytryptamine receptor 6 (Homo sapiens, UniProt P50406)
# T3 sequence (P50406 whole entry): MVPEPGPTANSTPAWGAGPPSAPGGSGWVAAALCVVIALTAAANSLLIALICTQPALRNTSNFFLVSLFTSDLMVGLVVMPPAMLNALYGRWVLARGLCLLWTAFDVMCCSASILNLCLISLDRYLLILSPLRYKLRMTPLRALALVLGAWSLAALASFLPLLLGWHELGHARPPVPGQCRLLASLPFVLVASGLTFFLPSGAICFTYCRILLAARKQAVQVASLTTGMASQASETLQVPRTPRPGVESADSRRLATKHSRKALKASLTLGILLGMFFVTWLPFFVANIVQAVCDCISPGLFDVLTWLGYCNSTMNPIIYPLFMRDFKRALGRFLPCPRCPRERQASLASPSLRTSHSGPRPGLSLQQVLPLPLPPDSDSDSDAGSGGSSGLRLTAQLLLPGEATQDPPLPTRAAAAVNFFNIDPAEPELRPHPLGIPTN
# Experiment: Antagonist activity at human cloned 5HT6 receptor expressed in HeLa cells assessed as inhibition of 5-HT-stimulated cAMP accumulation after 20 mins by enzyme-immunoassay
# Assay type: functional, cell-based
# Summary of the method: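 […] and test compounds were added to HBSS (pH 7.4) containing 1 mM MgCl₂, 1 mM CaCl₂ and 1-methyl-3-isobutylxanthine (IBMX) at 100. After 20 min at 37 °C, intracellular cAMP was measured by enzyme immunoassay. Compounds that inhibited 5-HT-stimulated cAMP accumulation were classed as antagonists.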
row,Structure (SMILES),IC50 [nM]
1,CC1(c2ccc(O)cc2)C(=O)Nc2cc(Cl)cc(Cl)c2C1=O (stereo not drawn),615

# Target: D(1A) dopamine receptor (Homo sapiens, UniProt P21728)
# Sequence (P21728 whole entry): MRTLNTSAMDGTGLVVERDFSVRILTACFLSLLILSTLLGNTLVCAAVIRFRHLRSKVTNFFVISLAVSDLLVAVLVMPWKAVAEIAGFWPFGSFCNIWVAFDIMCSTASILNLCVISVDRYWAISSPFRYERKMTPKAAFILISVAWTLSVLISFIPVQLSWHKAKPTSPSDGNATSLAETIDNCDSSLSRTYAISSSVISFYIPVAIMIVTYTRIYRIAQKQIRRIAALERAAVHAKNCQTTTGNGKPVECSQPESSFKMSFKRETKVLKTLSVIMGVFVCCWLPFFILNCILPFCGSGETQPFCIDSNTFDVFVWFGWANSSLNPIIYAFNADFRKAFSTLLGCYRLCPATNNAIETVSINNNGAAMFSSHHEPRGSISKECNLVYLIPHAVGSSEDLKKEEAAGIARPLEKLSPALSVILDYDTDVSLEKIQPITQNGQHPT
# Experiment: Displacement of [3H]SCH-23390 from human cloned dopamine D1 receptor
row,Structure (SMILES),Ki [nM]
1,CC1(c2ccc(O)cc2)C(=O)Nc2cc(Cl)cc(Cl)c2C1=O (stereo not drawn),> 10000
2,CC1(c2ccccc2)C(=O)Nc2cc(Cl)cc(Cl)c2C1=O (racemic),> 10000
3,CC1(c2cccc(O)c2)C(=O)Nc2cc(Cl)cc(Cl)c2C1=O (stereo not drawn),1810
4,CC1(c2cccc(OCc3ccccc3)c2)C(=O)Nc2cc(Cl)cc(Cl)c2C1=O (stereo not drawn),120
5,COc1ccc(NS(=O)(=O)c2sc3ccc(Cl)cc3c2C)cc1N1CCNCC1,120

# Target: D(3) dopamine receptor (Homo sapiens, UniProt P35462)
# Sequence (P35462 whole entry): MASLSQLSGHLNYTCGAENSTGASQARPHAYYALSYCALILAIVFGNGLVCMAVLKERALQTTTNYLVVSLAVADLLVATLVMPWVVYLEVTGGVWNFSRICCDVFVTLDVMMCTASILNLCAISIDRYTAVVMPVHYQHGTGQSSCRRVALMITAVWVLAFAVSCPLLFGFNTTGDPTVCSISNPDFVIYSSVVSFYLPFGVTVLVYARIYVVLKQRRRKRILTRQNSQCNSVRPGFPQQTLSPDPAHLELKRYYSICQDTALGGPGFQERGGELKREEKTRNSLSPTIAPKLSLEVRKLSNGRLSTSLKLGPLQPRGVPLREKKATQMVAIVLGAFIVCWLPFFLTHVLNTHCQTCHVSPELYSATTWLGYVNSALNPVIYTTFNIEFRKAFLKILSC
# Experiment: Displacement of [3H]spiperone from human cloned dopamine D3 receptor
row,Structure (SMILES),Ki [nM]
1,CC1(c2ccc(O)cc2)C(=O)Nc2cc(Cl)cc(Cl)c2C1=O (stereo not drawn),> 10000
2,CC1(c2ccccc2)C(=O)Nc2cc(Cl)cc(Cl)c2C1=O (racemic),> 10000
3,CC1(c2cccc(O)c2)C(=O)Nc2cc(Cl)cc(Cl)c2C1=O (stereo not drawn),> 10000
4,CC1(c2cccc(OCc3ccccc3)c2)C(=O)Nc2cc(Cl)cc(Cl)c2C1=O (stereo not drawn),> 10000

# Target: T3, 5-hydroxytryptamine receptor 6
# Experiment: Displacement of [3H]LSD from human cloned 5HT6 receptor expressed in HEK293 cells
# Assay type: cell-based
row,Structure (SMILES),Ki [nM]
1,CCNc1ccc(C2(C)C(=O)Nc3cc(Cl)cc(Cl)c3C2=O)cc1 (stereo not drawn),28.3
2,CC1(c2ccccc2)C(=O)Nc2cc(Cl)c(Cl)cc2C1=O (stereo not drawn),> 1000
3,CC1(c2ccc(O)cc2)C(=O)Nc2cc(Cl)cc(Cl)c2C1=O (stereo not drawn),12.3
4,CC1(c2ccccc2)C(=O)Nc2cc(Cl)cc(Cl)c2C1=O (racemic),54.7
5,COc1ccc([C@]2(C)C(=O)Nc3cc(Cl)cc(Cl)c3C2=O)cc1,293
6,CC1(c2ccccc2)C(=O)Nc2cc(Cl)ccc2C1=O (stereo not drawn),> 1000
7,CC1(c2ccc(Br)cc2)C(=O)Nc2cc(Cl)cc(Cl)c2C1=O (stereo not drawn),304
8,COc1cc(Br)c2c(c1)NC(=O)C(C)(c1ccccc1)C2=O (stereo not drawn),73.2
9,COc1ccc(C2(C)C(=O)Nc3cc(Cl)cc(Cl)c3C2=O)cc1 (stereo not drawn),147
10,COc1ccc(C2(C)C(=O)Nc3cc(Cl)cc(Cl)c3C2=O)cc1[N+](=O)[O-] (stereo not drawn),> 1000
11,CN(C)c1ccc(C2(C)C(=O)Nc3cc(Cl)cc(Cl)c3C2=O)cc1 (stereo not drawn),346
12,CC1(c2ccccc2)C(=O)Nc2cc(Br)cc(Br)c2C1=O (stereo not drawn),197
13,CC1(c2ccc(N)cc2)C(=O)Nc2cc(Cl)cc(Cl)c2C1=O (stereo not drawn),156
14,CC1(c2cccc(O)c2)C(=O)Nc2cc(Cl)cc(Cl)c2C1=O (stereo not drawn),30.1
15,CNc1ccc(C2(C)C(=O)Nc3cc(Cl)cc(Cl)c3C2=O)cc1 (stereo not drawn),257
16,CN(C)c1cc(Cl)c2c(c1)NC(=O)C(C)(c1ccccc1)C2=O (stereo not drawn),715
17,CC1(c2ccc(O)c([N+](=O)[O-])c2)C(=O)Nc2cc(Cl)cc(Cl)c2C1=O (stereo not drawn),> 1000
18,CC1(c2ccccc2)C(=O)Nc2ccccc2C1=O (stereo not drawn),> 1000
19,CC1(c2ccc(O)c(Br)c2)C(=O)Nc2cc(Cl)cc(Cl)c2C1=O (stereo not drawn),77.5
20,CC1(c2cccc(OCc3ccccc3)c2)C(=O)Nc2cc(Cl)cc(Cl)c2C1=O (stereo not drawn),82.4
21,COc1ccc([C@@]2(C)C(=O)Nc3cc(Cl)cc(Cl)c3C2=O)cc1,893
22,CC1(c2ccc(OCc3ccccc3)c(Br)c2)C(=O)Nc2cc(Cl)cc(Cl)c2C1=O (stereo not drawn),> 1000
23,CCN(CC)c1ccc(C2(C)C(=O)Nc3cc(Cl)cc(Cl)c3C2=O)cc1 (stereo not drawn),9.2
24,CNc1cc(NS(=O)(=O)c2ccc(N)cc2)cc(NC)n1,512
25,CC1(c2ccc(I)cc2)C(=O)Nc2cc(Cl)cc(Cl)c2C1=O (stereo not drawn),952
26,CC1(c2ccc(Cl)cc2)C(=O)Nc2cc(Cl)cc(Cl)c2C1=O (stereo not drawn),877
27,CC1(c2ccccc2)C(=O)Nc2c(Br)cc(Br)cc2C1=O (stereo not drawn),> 1000
28,COc1cc(Cl)c2c(c1)NC(=O)C(C)(c1ccccc1)C2=O (stereo not drawn),345
29,CC1(c2ccc([N+](=O)[O-])cc2)C(=O)Nc2cc(Cl)cc(Cl)c2C1=O (stereo not drawn),> 1000
30,COc1cc2c(c(OC)c1)C(=O)C(C)(c1ccccc1)C(=O)N2 (stereo not drawn),728

# Target: D(2) dopamine receptor (Homo sapiens, UniProt P14416)
# Sequence (P14416 whole entry): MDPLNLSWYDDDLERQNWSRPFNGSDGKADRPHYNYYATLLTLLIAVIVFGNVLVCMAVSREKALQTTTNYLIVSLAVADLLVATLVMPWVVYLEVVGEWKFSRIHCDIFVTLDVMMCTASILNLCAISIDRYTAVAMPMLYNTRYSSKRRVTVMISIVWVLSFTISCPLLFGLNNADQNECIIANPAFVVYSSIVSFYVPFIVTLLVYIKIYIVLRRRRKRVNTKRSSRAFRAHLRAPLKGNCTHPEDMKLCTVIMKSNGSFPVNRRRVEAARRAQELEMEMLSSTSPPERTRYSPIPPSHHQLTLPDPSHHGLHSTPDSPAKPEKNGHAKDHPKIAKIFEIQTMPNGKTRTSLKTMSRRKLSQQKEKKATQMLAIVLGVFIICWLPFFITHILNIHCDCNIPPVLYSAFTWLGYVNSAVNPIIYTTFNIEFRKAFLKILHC
# Experiment: Displacement of [3H]spiperone from human cloned dopamine D2 receptor
row,Structure (SMILES),Ki [nM]
1,CC1(c2ccc(O)cc2)C(=O)Nc2cc(Cl)cc(Cl)c2C1=O (stereo not drawn),> 10000
2,CC1(c2ccccc2)C(=O)Nc2cc(Cl)cc(Cl)c2C1=O (racemic),> 10000
3,CC1(c2cccc(O)c2)C(=O)Nc2cc(Cl)cc(Cl)c2C1=O (stereo not drawn),> 10000
4,CC1(c2cccc(OCc3ccccc3)c2)C(=O)Nc2cc(Cl)cc(Cl)c2C1=O (stereo not drawn),> 10000
5,COc1ccc(NS(=O)(=O)c2sc3ccc(Cl)cc3c2C)cc1N1CCNCC1,460

# Target: T4, D(4) dopamine receptor (Homo sapiens, UniProt P21917)
# T4 sequence (P21917 whole entry): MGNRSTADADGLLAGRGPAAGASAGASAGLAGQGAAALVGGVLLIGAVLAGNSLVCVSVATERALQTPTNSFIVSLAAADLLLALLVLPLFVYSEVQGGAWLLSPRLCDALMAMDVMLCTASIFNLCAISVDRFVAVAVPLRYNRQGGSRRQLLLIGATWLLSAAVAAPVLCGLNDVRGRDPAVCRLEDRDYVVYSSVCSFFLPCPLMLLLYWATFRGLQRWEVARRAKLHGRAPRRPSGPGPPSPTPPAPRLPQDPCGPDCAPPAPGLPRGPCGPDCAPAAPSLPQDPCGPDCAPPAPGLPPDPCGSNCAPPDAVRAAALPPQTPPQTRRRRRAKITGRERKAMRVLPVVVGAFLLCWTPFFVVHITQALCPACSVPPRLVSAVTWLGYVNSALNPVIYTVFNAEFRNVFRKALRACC
# Experiment: Displacement of [3H]spiperone from human cloned dopamine D4 receptor
row,Structure (SMILES),Ki [nM]
1,CC1(c2ccc(O)cc2)C(=O)Nc2cc(Cl)cc(Cl)c2C1=O (stereo not drawn),> 10000
2,CC1(c2ccccc2)C(=O)Nc2cc(Cl)cc(Cl)c2C1=O (racemic),> 10000
3,CC1(c2cccc(O)c2)C(=O)Nc2cc(Cl)cc(Cl)c2C1=O (stereo not drawn),> 10000
4,CC1(c2cccc(OCc3ccccc3)c2)C(=O)Nc2cc(Cl)cc(Cl)c2C1=O (stereo not drawn),> 10000
5,COc1ccc(NS(=O)(=O)c2sc3ccc(Cl)cc3c2C)cc1N1CCNCC1,130

# Target: 5-hydroxytryptamine receptor 2A (Homo sapiens, UniProt P28223)
# Sequence (P28223 whole entry): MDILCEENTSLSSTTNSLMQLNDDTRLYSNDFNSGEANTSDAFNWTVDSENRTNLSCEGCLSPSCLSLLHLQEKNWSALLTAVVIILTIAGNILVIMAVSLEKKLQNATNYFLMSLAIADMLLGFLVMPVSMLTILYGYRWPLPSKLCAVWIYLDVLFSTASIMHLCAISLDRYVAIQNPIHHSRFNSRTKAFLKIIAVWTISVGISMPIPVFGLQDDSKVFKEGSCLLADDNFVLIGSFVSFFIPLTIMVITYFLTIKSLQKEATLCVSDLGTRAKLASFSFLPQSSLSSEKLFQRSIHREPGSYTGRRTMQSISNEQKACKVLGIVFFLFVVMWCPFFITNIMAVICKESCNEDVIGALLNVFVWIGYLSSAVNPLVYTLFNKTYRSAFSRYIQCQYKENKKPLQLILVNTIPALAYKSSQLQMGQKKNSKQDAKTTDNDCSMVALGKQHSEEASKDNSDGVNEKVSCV
# Experiment: Displacement of [3H]ketanserin from human cloned 5HT2A receptor
row,Structure (SMILES),Ki [nM]
1,CC1(c2ccc(O)cc2)C(=O)Nc2cc(Cl)cc(Cl)c2C1=O (stereo not drawn),> 10000
2,CC1(c2ccccc2)C(=O)Nc2cc(Cl)cc(Cl)c2C1=O (racemic),> 10000
3,CC1(c2cccc(O)c2)C(=O)Nc2cc(Cl)cc(Cl)c2C1=O (stereo not drawn),> 10000
4,CC1(c2cccc(OCc3ccccc3)c2)C(=O)Nc2cc(Cl)cc(Cl)c2C1=O (stereo not drawn),720
5,COc1ccc(NS(=O)(=O)c2sc3ccc(Cl)cc3c2C)cc1N1CCNCC1,1740

# Target: 5-hydroxytryptamine receptor 7 (Homo sapiens, UniProt P34969)
# Sequence (P34969 whole entry): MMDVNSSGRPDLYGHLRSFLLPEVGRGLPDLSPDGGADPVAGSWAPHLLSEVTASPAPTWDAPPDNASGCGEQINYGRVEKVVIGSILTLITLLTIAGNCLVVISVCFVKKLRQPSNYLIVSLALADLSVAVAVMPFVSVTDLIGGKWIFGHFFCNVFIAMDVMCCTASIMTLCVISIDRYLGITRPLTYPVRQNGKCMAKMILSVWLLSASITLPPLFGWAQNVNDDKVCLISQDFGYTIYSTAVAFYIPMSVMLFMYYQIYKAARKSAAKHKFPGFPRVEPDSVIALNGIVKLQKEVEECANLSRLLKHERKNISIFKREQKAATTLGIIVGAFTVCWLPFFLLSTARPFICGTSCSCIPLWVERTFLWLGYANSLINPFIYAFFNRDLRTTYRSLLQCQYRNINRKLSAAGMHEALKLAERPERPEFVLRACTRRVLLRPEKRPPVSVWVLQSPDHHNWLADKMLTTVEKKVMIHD
# Experiment: Displacement of [3H]LSD from human cloned 5HT7 receptor
row,Structure (SMILES),Ki [nM]
1,CC1(c2ccc(O)cc2)C(=O)Nc2cc(Cl)cc(Cl)c2C1=O (stereo not drawn),> 10000
2,CC1(c2ccccc2)C(=O)Nc2cc(Cl)cc(Cl)c2C1=O (racemic),> 10000
3,CC1(c2cccc(O)c2)C(=O)Nc2cc(Cl)cc(Cl)c2C1=O (stereo not drawn),> 10000
4,CC1(c2cccc(OCc3ccccc3)c2)C(=O)Nc2cc(Cl)cc(Cl)c2C1=O (stereo not drawn),600
